This note sets out measurements from ChEMBL document CHEMBL1795208 (J Med Chem, 2011).

A word on the IC50: it is the concentration that gives 50% inhibition. High values mean lower potency, low ones higher potency.

What all share (format): functional, cell-based
Assay [1] is described as follows: Antiproliferative activity against human androgen-independent PC3MM2 cells after 72 hrs by MTS/PMS assay. As to conditions: PC3MM2, 72 h. The procedure, abridged:
(§1)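 Cells kept in Advanced DMEM/F12 (1:1) with non-essential amino acids, 2 mM L-glutamine, penicillin, streptomycin and 10% FBS at 37 °C, 5% CO2. Seeded at 2000/well, attached overnight. Compound added in DMSO across a concentration range (1% DMSO final) for 72 h. Viable cells read by MTS/PMS and normalized to 1% DMSO controls (100%). IC50 taken from separate triplicate experiments.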

Assay [2] is described as follows: Antiproliferative activity against human androgen-dependent LNCaP-LN3 cells after 72 hrs by MTS/PMS assay. As to conditions: LNCaP-LN3, 72 h. The procedure, abridged: as §1
A further assay has as its system SK-BR-3. Description: Antiproliferative activity against human SKBR3 cells expressing HER2 after 72 hrs by MTS/PMS assay. As to conditions: SK-BR-3, 72 h. The essentials: as §1
The subject of a further assay is MCF7. Put plainly: Antiproliferative activity against human MCF7 cells expressing estrogen receptor after 72 hrs by MTS/PMS assay. As to conditions: MCF7, 72 h. The essentials: as §1

For `COc1cccc(-c2cc(C(=O)Nc3cc4ccc(OC(N)=O)c(OC)c4oc3=O)ccc2OC)c1`, the IC50 in assay [1] is more than 100 µM; in assay [2], 4.83 µM; with SK-BR-3 it was 76.8 µM; in the assay on MCF7, 5.56 µM.
Take `COc1cccc(-c2cc(C(=O)Nc3cc4ccc(OP(=O)(OC)OC)c(C)c4oc3=O)ccc2OC)c1`: the IC50 in assay [1] was more than 100 µM; in assay [2], 3.65 µM; with SK-BR-3, more than 100 µM; in the assay with MCF7, more than 100 µM.
As to `COc1cccc(-c2cc(C(=O)Nc3cc4cc(OC)c(O[C@@H]5O[C@H](CO)C[C@@H](O)[C@H]5O)c(C)c4oc3=O)ccc2OC)c1`, the IC50 in assay [1] is 5.9 µM; in assay [2] it was 4.66 µM; with SK-BR-3, 9.45 µM; in the assay on MCF7 it was 3.37 µM.
Taken in the same sequence, the figures for `COc1cccc(-c2cc(C(=O)Nc3cc4cc(OC)c(O[C@H]5OCC[C@@H](O)[C@H]5O)c(C)c4oc3=O)ccc2OC)c1` were 25.4 µM, 14.9 µM, 12.5 µM and 64.5 µM.
`COc1cccc(-c2cc(C(=O)Nc3cc4cc(OC)c(OC(=O)N(C)C)c(C)c4oc3=O)ccc2OC)c1`: the IC50 is 4.04 µM in assay [1], 12.8 µM in assay [2], 6.17 µM in the assay with SK-BR-3 and 34.4 µM with MCF7.
On to `COc1c(OCCCN(C)C)ccc2cc(NC(=O)c3cc4ccccc4[nH]3)c(=O)oc12`, for which the half-inhibitory concentration (IC50) in assay [1] came to 8.95 µM; in assay [2], 4.71 µM; in the assay on SK-BR-3 it was 1.5 µM; with MCF7 it was 1.41 µM.
As for `COc1cccc(-c2cc(C(=O)Nc3cc4ccc(O[C@H]5C[C@H](O)CCO5)c(C)c4oc3=O)ccc2OC)c1`, the IC50 in assay [1] was more than 100 µM; in assay [2], 3.11 µM; in the assay with SK-BR-3 it was more than 100 µM; with MCF7 it was more than 100 µM.
Consider `COc1cccc(-c2cc(C(=O)Nc3cc4ccc(OC5OC(C)(C)[C@H](OC)[C@@H](O)[C@H]5O)c(OC)c4oc3=O)ccc2OC)c1` (some centres not stated), for which the IC50 in assay [1] is 1.44 µM; in assay [2] it was 0.11 µM; in the assay on SK-BR-3 it was 13.9 µM; in the assay on MCF7, 9 µM.
Take `CNC(=O)Oc1ccc2cc(NC(=O)c3ccc(OC)c(-c4cccc(OC)c4)c3)c(=O)oc2c1C`: the IC50 in assay [1] turned out to be 5.22 µM; in assay [2], 3.75 µM; with SK-BR-3 it was 2.4 µM; in the assay with MCF7, 1.72 µM.
For `COc1cccc(-c2cc(C(=O)Nc3cc4cc(OC)c(O[C@H]5C[C@H](O)CCO5)c(C)c4oc3=O)ccc2OC)c1`, in that order: 1.24 µM, 1.49 µM, more than 100 µM and more than 100 µM.
As for `COc1cccc(-c2cc(C(=O)Nc3cc4ccc(OC5C=CCN(C(C)=O)C5)c(C)c4oc3=O)ccc2OC)c1` (configuration not stated), the IC50 was 3.73 µM in assay [1], 0.9 µM in assay [2], more than 50 µM in the assay with SK-BR-3 and more than 50 µM with MCF7.
`COc1cccc(-c2cc(C(=O)Nc3cc4ccc(OC5CN(C(C)=O)C[C@@H](O)[C@H]5O)c(C)c4oc3=O)ccc2OC)c1` (some centres not stated): the IC50 in assay [1] amounted to 2.22 µM; in assay [2], 0.71 µM; in the assay with SK-BR-3 it was 10.8 µM; in the assay with MCF7, 9.18 µM.
For `COc1cccc(-c2cc(C(=O)Nc3cc4ccc(OP(=O)(OC)OC)c(OC)c4oc3=O)ccc2OC)c1`, in that order: 11.5 µM, 6.58 µM, 18.1 µM and more than 100 µM.
For `COc1cccc(-c2cc(C(=O)Nc3cc4cc(OC)c(O[C@@H]5OC[C@@H](O)[C@H]5O)c(C)c4oc3=O)ccc2OC)c1`, in that order: 9.56 µM, 4.72 µM, 9.45 µM and 3.37 µM.
Consider `COc1cccc(-c2cc(C(=O)Nc3cc4ccc(OCCCN(C)C)c(OC)c4oc3=O)ccc2OC)c1`, for which the IC50 stood at 4.08 µM in assay [1], 8.03 µM in assay [2], 0.91 µM in the assay with SK-BR-3 and 1.53 µM in the assay with MCF7.
On to `COc1cccc(-c2cc(C(=O)Nc3cc4ccc(OC(C)=O)c(OC)c4oc3=O)ccc2OC)c1`, for which the IC50 came to 19.3 µM in assay [1], 14.6 µM in assay [2], 20.5 µM in the assay with SK-BR-3 and 8.62 µM with MCF7.
For `CNC(=O)Oc1c(OC)cc2cc(NC(=O)c3ccc(OC)c(-c4cccc(OC)c4)c3)c(=O)oc2c1C`, the half-maximal inhibitory concentration (IC50) in assay [1] came to 3.13 µM; in assay [2] it was 4.77 µM; with SK-BR-3, 1.53 µM; in the assay on MCF7 it was 7.78 µM.
Taken in the same sequence, the figures for `COc1cccc(-c2cc(C(=O)Nc3cc4ccc(OC(=O)N(C)C)c(OC)c4oc3=O)ccc2OC)c1` were 11.6 µM, 15.7 µM, more than 100 µM and more than 100 µM.
For the compound `Cc1c(OC2CCN(C)CC2)ccc2cc(NC(=O)c3cc4ccccc4[nH]3)c(=O)oc12`, the IC50 came to 11.4 µM in assay [1], 11.8 µM in assay [2], 0.48 µM with SK-BR-3 and 0.57 µM in the assay on MCF7.
Take `COc1cccc(-c2cc(C(=O)Nc3cc4cc(OC)c(OC(N)=O)c(C)c4oc3=O)ccc2OC)c1`: the concentration for half-maximal inhibition (IC50) in assay [1] is 2.62 µM; in assay [2] it was 3.55 µM; in the assay on SK-BR-3 it was 6.83 µM; in the assay with MCF7 it was 6.29 µM.
For `COc1cccc(-c2cc(C(=O)Nc3cc4ccc(OC5CN(C)C[C@@H](O)[C@H]5O)c(C)c4oc3=O)ccc2OC)c1` (some centres not stated), in that order: 2.99 µM, 0.59 µM, 3.92 µM and 1.85 µM.
In the case of `CNC(=O)Oc1ccc2cc(NC(=O)c3ccc(OC)c(-c4cccc(OC)c4)c3)c(=O)oc2c1OC`, the concentration for half-maximal inhibition (IC50) in assay [1] is 1.68 µM; in assay [2] it was 2.37 µM; with SK-BR-3, more than 100 µM; in the assay with MCF7, 6.54 µM.
As to `COc1cccc(-c2cc(C(=O)Nc3cc4ccc(OCCN(C)C)c(OC)c4oc3=O)ccc2OC)c1`, the IC50 in assay [1] is 6.2 µM; in assay [2] it was 5.22 µM; with SK-BR-3 it was 1.77 µM; in the assay with MCF7 it was 3.08 µM.
For `CNCCOc1ccc2cc(NC(=O)c3ccc(OC)c(-c4cccc(OC)c4)c3)c(=O)oc2c1OC`, in that order: 9.12 µM, 15.2 µM, 3.6 µM and 4.32 µM.
Regarding `COc1c(OC2CCN(C)CC2)ccc2cc(NC(=O)c3cc4ccccc4[nH]3)c(=O)oc12`, the IC50 in assay [1] is 7.93 µM; in assay [2], 12.6 µM; in the assay with SK-BR-3 it was 2.58 µM; in the assay on MCF7 it was 1.86 µM.
Taken in the same sequence, the figures for `COc1cccc(-c2cc(C(=O)Nc3cc4cc(OC)c(OCCN(C)C)c(C)c4oc3=O)ccc2OC)c1` were 4.87 µM, 6.28 µM, 1.42 µM and 1.29 µM.
In the case of `COc1cccc(-c2cc(C(=O)Nc3cc4ccc(OS(=O)(=O)c5ccc(C)cc5)c(C)c4oc3=O)ccc2OC)c1`, the IC50 in assay [1] was more than 100 µM; in assay [2], 0.58 µM; in the assay with SK-BR-3 it was more than 100 µM; with MCF7 it was more than 100 µM.
With `COc1cccc(-c2cc(C(=O)Nc3cc4cc(OC)c(O[C@@H]5C[C@H](O)CCO5)c(C)c4oc3=O)ccc2OC)c1`, the IC50 in assay [1] was 2.35 µM; in assay [2], 3.27 µM; with SK-BR-3, 1.37 µM; in the assay on MCF7, more than 100 µM.
Consider `COc1cccc(-c2cc(C(=O)Nc3cc4ccc(O)c(OC)c4oc3=O)ccc2OC)c1`, for which the IC50 was more than 100 µM in assay [1], 6.18 µM in assay [2], more than 100 µM in the assay with SK-BR-3 and 5.32 µM with MCF7.
With `COc1cccc(-c2cc(C(=O)Nc3cc4ccc(OC(=O)N(C)C)c(C)c4oc3=O)ccc2OC)c1`, the IC50 in assay [1] is more than 100 µM; in assay [2], 5.4 µM; in the assay with SK-BR-3, 39.9 µM; in the assay on MCF7, 74.4 µM.
As to `COc1cccc(-c2cc(C(=O)Nc3cc4cc(OC)c(OC5OC(C)(C)[C@H](OC)[C@@H](O)[C@H]5O)c(C)c4oc3=O)ccc2OC)c1` (some centres not stated), the IC50 in assay [1] was more than 100 µM; in assay [2], 26.6 µM; with SK-BR-3, 58.8 µM; in the assay with MCF7, more than 100 µM.
Turning to `COc1cccc(-c2cc(C(=O)Nc3cc4ccc(OS(C)(=O)=O)c(C)c4oc3=O)ccc2OC)c1`, the IC50 in assay [1] was more than 100 µM; in assay [2] it was 20 µM; in the assay on SK-BR-3 it was 7.33 µM; in the assay with MCF7 it was 8.85 µM.
Take `CNCCOc1c(OC)cc2cc(NC(=O)c3ccc(OC)c(-c4cccc(OC)c4)c3)c(=O)oc2c1C`: the IC50 is 11.8 µM in assay [1], more than 100 µM in assay [2], 3.15 µM in the assay with SK-BR-3 and 6.23 µM in the assay on MCF7.
Taken in the same sequence, the figures for `COc1cccc(-c2cc(C(=O)Nc3cc4ccc(O[C@@H]5O[C@H](CO)C[C@@H](O)[C@H]5O)c(OC)c4oc3=O)ccc2OC)c1` were 17.9 µM, 6.78 µM, 11.8 µM and 14.3 µM.
Taken in the same sequence, the figures for `COc1cccc(-c2cc(C(=O)Nc3cc4cc(OC)c(OP(=O)(OC)OC)c(C)c4oc3=O)ccc2OC)c1` were 31.3 µM, 1.36 µM, 26.5 µM and 24.2 µM.
In the case of `COc1cccc(-c2cc(C(=O)Nc3cc4cc(OC)c(OCCCN(C)C)c(C)c4oc3=O)ccc2OC)c1`, the 50% inhibitory concentration (IC50) in assay [1] was 5.4 µM; in assay [2], 4.71 µM; with SK-BR-3, 0.49 µM; in the assay with MCF7, 0.7 µM.
For `COc1cccc(-c2cc(C(=O)Nc3cc4ccc(OCCCN(C)C)c(C)c4oc3=O)ccc2OC)c1`, in that order: 12.8 µM, 37.5 µM, 0.6 µM and 0.5 µM.
For `COc1cccc(-c2cc(C(=O)Nc3cc4ccc(OCC(O)CO)c(OC)c4oc3=O)ccc2OC)c1` (configuration not stated), the IC50 in assay [1] was 1.66 µM; in assay [2], 0.96 µM; with SK-BR-3, more than 50 µM; with MCF7, more than 50 µM.
